CHOP inh – inhibitors of CHOP induction in ER stress response | CHO-K1 CHOP-promoter luciferase, tunicamycin-induced, 15-18 h | inhibition, % at 10 µM | actives 3.8% (n = 220,000);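 active = compounds that reduced the stress-induced luciferase reporter signal by more than about 70% of percent inhibition, limit read from the data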;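 note: 0% = tunicamycin plus vehicle and 100% = wells without tunicamycin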
NOD2 RIPK2 PPI – inhibitors of human NOD2-RIPK2 interaction; O43353; CHO BLA complementation NOD2-RIPK2, CCF4 ratio; inhibition, % at 4.98 µM; actives 0.38% (n = 360,000); AID 624267; in the data active = inhibition above about 21%;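 note: 0% = vehicle only and 100% = reference blocker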
UPR CHOP act – activators of apoptotic arm of unfolded protein response (CHOP) | actives 0.34% (n = 330,000) | activation, % at 10 µM | CHO-CHOP luciferase reporter, UPR activation, luminescence; percent of tunicamycin response over DMSO baseline | AID 449763;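 active = at 10 µM dose, activation of 40% or more, normalized to positive control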;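 note: 100% = tunicamycin at 10 µg/mL and 0% = DMSO alone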
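Material: CHO-CHOP cells, stable luciferase reporter of PERK-eIF2a-CHOP signalling; quantity: 500 reporter cells seeded per well; buffer or medium: F12 medium containing 10% fetal bovine serum; compound: one dose, 10 µM in 0.5% DMSO; incubation: 6 h compound treatment, 37 °C; measured by: Steady-Glo luciferase luminescence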
XBP1 UPR activ – activators of adaptive arm of unfolded protein response (XBP1). CHO-XBP1 luciferase reporter, IRE1-XBP1 UPR activation, luminescence; percent of tunicamycin response, DMSO as zero. activation, % at 20 µM. actives 0.33% (n = 330,000);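 active = versus positive control, 20 µM dose yields 30% or more activation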;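 note: 100% = tunicamycin at 10 µg/mL and 0% = DMSO only wells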
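Assay system: CHO-XBP1 luciferase reporter cells; Schedule: 6 h treatment, 37 °C; Detection: glow luminescence from Steady-Glo reagent; Benchmarks: high control tunicamycin 10 µg/mL final, low control DMSO vehicle only.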
TLR4-MyD88 BLA – inhibitors of human TLR4-MyD88 binding; O00206+Q99836; HeLa CL3-4 TLR4/MyD88 BLA complementation, FRET ratio; inhibition, % at 8.4 µM; actives 0.18% (n = 200,000); AID 861; in the data active = inhibition above about 25%;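 note: 0% = vehicle and 100% = reference inhibitor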
Target sequence (O00206 whole entry, looked up): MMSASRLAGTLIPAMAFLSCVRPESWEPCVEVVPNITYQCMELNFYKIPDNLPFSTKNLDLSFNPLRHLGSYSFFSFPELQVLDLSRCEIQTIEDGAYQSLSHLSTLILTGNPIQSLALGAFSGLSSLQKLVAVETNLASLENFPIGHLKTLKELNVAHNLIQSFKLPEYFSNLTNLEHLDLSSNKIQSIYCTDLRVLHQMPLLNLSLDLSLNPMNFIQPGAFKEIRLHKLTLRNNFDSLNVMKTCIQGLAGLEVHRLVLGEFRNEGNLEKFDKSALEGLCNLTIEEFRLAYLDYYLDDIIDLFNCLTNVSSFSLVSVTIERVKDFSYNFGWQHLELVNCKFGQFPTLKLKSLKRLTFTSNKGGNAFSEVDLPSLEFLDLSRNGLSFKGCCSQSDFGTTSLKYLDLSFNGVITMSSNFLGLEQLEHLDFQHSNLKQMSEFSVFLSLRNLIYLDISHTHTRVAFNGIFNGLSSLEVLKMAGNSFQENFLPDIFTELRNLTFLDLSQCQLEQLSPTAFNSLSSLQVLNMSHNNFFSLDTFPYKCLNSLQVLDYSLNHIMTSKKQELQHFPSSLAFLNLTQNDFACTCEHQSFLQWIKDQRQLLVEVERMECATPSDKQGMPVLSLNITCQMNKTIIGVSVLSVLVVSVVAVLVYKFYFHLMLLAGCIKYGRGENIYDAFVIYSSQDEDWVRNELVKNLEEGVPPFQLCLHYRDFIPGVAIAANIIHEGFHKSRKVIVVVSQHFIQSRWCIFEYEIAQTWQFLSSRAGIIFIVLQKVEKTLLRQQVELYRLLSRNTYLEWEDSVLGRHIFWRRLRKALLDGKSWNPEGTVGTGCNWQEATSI
Target sequence (Q99836 whole entry, looked up): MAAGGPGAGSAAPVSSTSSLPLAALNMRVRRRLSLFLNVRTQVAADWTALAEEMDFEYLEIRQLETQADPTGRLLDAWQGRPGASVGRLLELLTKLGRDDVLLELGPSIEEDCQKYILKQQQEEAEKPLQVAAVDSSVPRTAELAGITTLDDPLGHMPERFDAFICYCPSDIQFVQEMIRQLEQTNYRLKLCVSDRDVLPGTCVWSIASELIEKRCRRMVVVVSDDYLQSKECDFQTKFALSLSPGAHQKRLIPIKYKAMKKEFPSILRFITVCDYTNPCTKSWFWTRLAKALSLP
TLR9-MyD88 inh – TLR9-MyD88 interaction inhibition; inhibition, % at 4.98 µM; Q9NR96+Q99836; CHO BLA complementation TLR9-MyD88, CCF4 FRET ratio; AID 504734; actives 0.21% (n = 340,000);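 active = inhibition above the mean over all tested compounds plus 3 SD, cut at about 21% in these data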;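 note: 0% = DMSO only wells and 100% = clavulanate BLA inhibitor control wells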
XBP1 UPR conf – adaptive UPR (XBP1) activation, confirmed. shares compounds with XBP1 UPR activ. CHO-XBP1 IRE1-XBP1 luciferase reporter, luminescence. activation, % at 20 µM. actives 63% (n = 1,000). AID 485299;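 active = reporter signal at least 30% of the positive control's activation in two or more of four replicate wells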;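 note: plate controls were DMSO negative control for no effect and tunicamycin 10 µg/mL positive control for full effect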
Active calls of the source: *; / = not tested or not shown. This excerpt belongs to a sample that is enriched for hits.

SMILES | CHOP inh | NOD2 RIPK2 PPI | UPR CHOP act | XBP1 UPR activ | TLR4-MyD88 BLA | TLR9-MyD88 inh | XBP1 UPR conf
O=C(Nc1nnc(-c2ccccc2Cl)o1)c1ccc(S(=O)(=O)N2CCCCCC2)cc1 | 61.4 | / | 12.9 | 2.9 | 6.6 | / | /
CCOC(=O)c1ccc(-c2ccc3c(=O)c4ccccc4n(C)c3c2)cc1F | / | -4.3 | 1.1 | 99.6* | / | -1.9 | 1.9
Nc1nc(NCCN2CCOCC2)nc(NCc2ccccc2)c1[N+](=O)[O-] | -0.1 | 0.6 | -0.5 | 2.8 | / | -25.3 | /
O=C(CCn1c2c(c3ccccc31)CCCC2)NNC(=O)c1ccccc1Cl | 21.6 | 2.0 | -0.6 | 36.3* | -4.6 | -1.8 | 0.5
COc1ccc(Cl)cc1Nc1nc2ccc(C)cc2n2cnnc12 | / | -2.7 | 21.1 | 54.0* | / | -2.5 | 10.8
Cc1ccc2nc(Nc3nc(C)cc(-c4ccccc4)n3)[nH]c(=O)c2c1 | 48.1 | -9.1 | 7.3 | 31.2* | / | 3.4 | 62.4*
CC(C)OC(=O)N(C)C[C@@H]1OCc2cn(nn2)CCCC(=O)N([C@@H](C)CO)C[C@H]1C | / | -1.7 | / | / | / | -2.9 | /
Cc1ccc(NC(=O)Cn2c(/C=C/c3ccccc3)nc3ccccc32)cc1C | 27.8 | 1.7 | 27.4 | 51.3* | -2.9 | -10.2 | 34.9*
Cc1ccc(-c2ccnc(-c3ccc(O)cc3)n2)cc1 | 52.0 | -2.0 | 5.0 | 33.7* | -4.8 | -0.6 | 35.8*
O=c1cc(CN2CCN(c3ccccc3)CC2)c2cc(O)c(-c3ccccc3)cc2o1 | -21.9 | -2.7 | 15.6 | 59.6* | 2.4 | -5.7 | 113.4*
CC1(C)CC(=O)C(C=Nc2ccc3cn[nH]c3c2)=C(O)C1 | 47.2 | -1.0 | 15.5 | 30.4* | -5.0 | -4.2 | 9.8
CCN(CC(=O)NCc1cccs1)C(=O)c1cc(S(=O)(=O)NCc2ccccc2)ccc1C | / | 4.2 | 10.0 | -1.7 | / | 0.7 | /
Cc1cc(C)n(-c2nc(NCCCO)c3c4c(sc3n2)CCCC4)n1 | -114.0 | 9.8 | -1.9 | 41.2* | -0.6 | 5.7 | 20.5
O=C(Nc1ccc(Oc2ccc(NC(=O)Nc3ccccc3Cl)cc2)cc1)Nc1ccccc1Cl | 94.5* | -4.8 | 15.1 | 43.9* | / | -0.7 | 53.8*
O=C(Cc1ccccc1)c1c[nH]c(C(=O)C(Cl)(Cl)Cl)c1 | / | 3.5 | 7.0 | 38.8* | / | -3.4 | 49.5*
CCOc1cc2[nH]c(=O)n(CCC(=O)N3CCN(c4ccccc4OC)CC3)c(=O)c2cc1OCC | 30.2 | -4.8 | 0.7 | 1.4 | 6.8 | -2.4 | /
COc1ccccc1/C=N\NC(=O)c1ccc(COc2ccc(C)c(C)c2)o1 | / | -3.5 | 2.4 | 41.1* | / | -5.7 | 0.2
CCOC(=O)c1nnc(-c2ccc(C)cc2)nc1Sc1cccc(Cl)c1 | 59.0 | -9.8 | 36.0 | 48.3* | 4.0 | -7.2 | 45.6*
Cc1ccn2c(CNCC3COCCO3)c(C(=O)N3CCCCCC3)nc2c1 (centres undefined) | / | 1.8 | -1.1 | -2.5 | / | -7.6 | /
Cc1ccccc1-c1nc2cc(Cl)ccc2c(=O)o1 | / | -1.6 | -0.2 | 48.6* | / | -1.0 | 15.7
CN(C)c1nc(OCCNC(=O)COc2ccccc2Cl)nc(N(C)C)n1 | -0.9 | -3.7 | -1.7 | -0.6 | 0.3 | -4.5 | /
CCCCCCCCn1c(=O)c(C(=O)OC)c(N)c2ccccc21 | 65.9 | -1.8 | 5.1 | -0.3 | / | / | /
O=C(NC(c1ccc(Cl)cc1)c1cnccn1)C1CCN(Cc2cccc(C(F)(F)F)c2)CC1 (centres undefined) | / | -6.1 | / | / | / | / | /
Cc1cc(C)nc(N2CCC(C(=O)N3CCN(c4cc(Cl)ccc4C)CC3)CC2)n1 | 64.6 | -4.8 | -1.2 | 1.3 | -5.8 | -4.2 | /
CCc1ccc(C(=O)NNc2ccc(F)cc2F)cc1 | -6.8 | 0.5 | 1.3 | 4.6 | / | 6.7 | /
SMILES | CHOP inh | NOD2 RIPK2 PPI | UPR CHOP act | XBP1 UPR activ | TLR4-MyD88 BLA | TLR9-MyD88 inh | XBP1 UPR conf
CCCNC(=O)C1(C)CCN(Cc2ccc(-c3ccccc3)o2)C1 (centres undefined) | / | 3.3 | / | / | / | / | /
CCS/C(N)=N/N=C/c1cc(C)ccc1O | -6.7 | 4.6 | 8.3 | 0.1 | 2.9 | -7.6 | /
O=C(O)c1cc2nc(-c3ccccc3)cc(-c3ccccc3)n2n1 | -25.1 | 6.4 | 0.7 | -0.4 | 2.4 | 18.7 | /
O=C(CSc1nnc2c(n1)[nH]c1ccc(F)cc12)Nc1ccccc1F | / | -13.1 | -1.2 | -5.3 | / | -5.8 | /
CCn1nc(C)cc1C(=O)Sc1cccc(Br)c1 | 19.1 | -11.1 | 7.5 | 97.1* | / | -0.3 | 8.7
COc1cc2c(cc1OC)CN(C(=S)Nc1ccc(C)cc1C)CC2 | 12.4 | -5.8 | -2.0 | -3.7 | -4.5 | 1.3 | /
COc1ccc(CCNc2ccc(C(CC(N)=O)NC(=O)c3cc(OC)ccc3OC)cc2[N+](=O)[O-])cc1 (centres undefined) | / | 16.5 | 1.2 | -2.3 | / | 7.6 | /
Nc1nc(N)nc(-c2ccc(Oc3ccccc3)cc2)n1 | 9.0 | -5.7 | -0.9 | -1.1 | -5.2 | 8.0 | /
CCC[C@@H](CNC)NC[C@H](Cc1ccccc1)NCCCCc1ccccc1 | / | 2.9 | 9.7 | 45.5* | / | 1.2 | 25.2
CCOC(=O)C1=C(O)/C(=C/c2ccc(OCC(=O)O)c(OCC)c2)SC1=Nc1ccc(OC)cc1 | 12.2 | -3.5 | 0.7 | -3.0 | -5.6 | 4.0 | /
CCOC(=O)c1c(NC(=O)CSc2nnc3c(n2)[nH]c2ccc(F)cc23)sc(C(C)=O)c1C | 2.7 | -5.7 | 14.6 | 62.0* | -2.4 | -9.9 | 50.6*
COc1ccccc1CNC(=O)C(=O)NCC1CCCN1S(=O)(=O)c1cc(C)ccc1C (centres undefined) | / | -17.8 | / | / | / | 9.8 | /
Cc1c(O)cc2c(c1O)C(=O)CC(c1ccccc1)O2 (centres undefined) | 13.7 | -1.7 | 11.7 | 121.2* | / | 14.2 | 172.9*
Cc1cc(C)cc(-n2nnnc2SCC(=O)Nc2nc(-c3ccc(Cl)cc3)cs2)c1 | 76.2* | 0.4 | 0.3 | 34.2* | 1.0 | -10.1 | 15.5
COc1ccc(-c2c(-c3cc(OC)cc(OC)c3)n(C)c3ccc(-c4cnc(N)nc4)cc23)cc1 | / | -2.7 | 1.9 | 189.2* | / | 1.4 | 132.1*
COc1ccc(/C=N/NC(=O)Cc2cc(OC)c(OC)cc2[N+](=O)[O-])cc1 | -4.2 | -10.9 | -0.2 | -1.4 | 1.2 | -0.4 | /
Cc1cc(C(=O)Nc2ccc3[nH]ccc3c2)no1 | -14.2 | -6.3 | 1.5 | -1.1 | / | -4.8 | /

Compound activity deposited in PubChem by several laboratories.
